Measurements reported in publication PMC4684772 (ACS chemical biology, 2015).
“Also recorded” adds a separate entry of the source. One block for each molecule: values may come before it.

Experiments:
[1] = tested on: CDK4/cyclin D1; assay: in vitro kinase assays for CDK4/cyclin D1 activity; type: biochemical; conditions: in vitro kinase assay CDK4/cyclin D1
[2] = tested on: LUSQ cell lines (H157, H2170, H520, H596); assay: cell viability; type: cell-based; conditions: for sensitivity regarding viability: H157 and H520 cells, Fig. S4
Outline: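 Four LUSQ lines (H157, H2170, H520, H596) were exposed to the test compound for 72 hours and cell viability was measured. IC50 values for inhibition of viability were derived per line.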

[3] = tested on: H157 cells; assay: Rb Ser780 phosphorylation immunoblot; type: cell-based; conditions: 1 µM and 5 µM, 4 and 24 hours
[4] = tested on: CSNK2α2; assay: in vitro kinase assay; type: biochemical; conditions: in vitro kinase assays
[5] = tested on: autophagic vesicles; assay: quantitative analysis of autophagic vesicles by Cyto-ID; type: cell-based; conditions: 3 hour treatment
[6] = tested on: H157 and H520 cells; assay: pSer473 AKT and pGSK3 Western blots; type: cell-based; conditions: 4 hours
[7] = tested on: H157 and H520 cells; assay: LC3 Western blots; type: cell-based; conditions: 48 hours
[8] = tested on: PIK3CD; assay: in vitro kinase assay; type: biochemical; conditions: in vitro kinase assays
[9] = tested on: PIK3R4; assay: dose-dependent binding competition with soluble drug; conditions: Fig. S3C
[10] = tested on: CDK4; conditions: cited from earlier work; for IC50: read-out: IC50 for CDK4 inhibition
[11] = tested on: CDK9; assay: in vitro kinase assay; type: biochemical; conditions: in vitro kinase assays
[12] = target: PIK3C3 (Homo sapiens, UniProt Q8NEB9); assay: in vitro kinase assay; type: biochemical
[13] = tested on: AURKA; assay: in vitro kinase assay; type: biochemical; conditions: in vitro kinase assays
[14] = tested on: GAK; assay: dose-dependent binding competition with soluble drug; conditions: Fig. S3C
[15] = tested on: TNK1; assay: in vitro kinase assay; type: biochemical; conditions: in vitro kinase assays

Sequence of PIK3C3 (Q8NEB9 whole entry): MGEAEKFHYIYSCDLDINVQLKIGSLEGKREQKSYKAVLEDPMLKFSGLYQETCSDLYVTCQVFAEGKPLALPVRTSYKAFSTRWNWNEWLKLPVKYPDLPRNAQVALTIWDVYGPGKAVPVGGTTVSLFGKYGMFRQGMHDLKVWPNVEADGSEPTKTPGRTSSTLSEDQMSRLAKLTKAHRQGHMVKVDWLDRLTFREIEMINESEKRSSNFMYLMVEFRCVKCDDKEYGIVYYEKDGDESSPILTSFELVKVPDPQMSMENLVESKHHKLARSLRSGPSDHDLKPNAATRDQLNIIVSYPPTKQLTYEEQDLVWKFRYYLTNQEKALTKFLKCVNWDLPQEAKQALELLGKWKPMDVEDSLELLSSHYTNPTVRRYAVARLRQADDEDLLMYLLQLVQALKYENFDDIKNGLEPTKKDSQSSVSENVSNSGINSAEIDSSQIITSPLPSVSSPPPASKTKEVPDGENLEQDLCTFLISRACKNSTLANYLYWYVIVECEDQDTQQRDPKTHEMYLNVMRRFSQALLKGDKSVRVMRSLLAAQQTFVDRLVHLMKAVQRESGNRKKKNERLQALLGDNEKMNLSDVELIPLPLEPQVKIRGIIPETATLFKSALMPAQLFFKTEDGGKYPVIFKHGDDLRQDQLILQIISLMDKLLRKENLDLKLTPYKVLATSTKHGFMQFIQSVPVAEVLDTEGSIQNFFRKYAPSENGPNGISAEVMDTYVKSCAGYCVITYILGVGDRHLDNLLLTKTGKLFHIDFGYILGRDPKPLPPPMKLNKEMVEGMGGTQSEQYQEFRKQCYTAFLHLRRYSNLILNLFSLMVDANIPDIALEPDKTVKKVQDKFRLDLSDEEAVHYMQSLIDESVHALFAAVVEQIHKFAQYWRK

CDK4 activity of coupleable analogues [1]: conservation of their CDK4 activity
SMILES: CN(C)C(=O)c1cc2cnc(Nc3ccc(N4CCN(CCCN)CC4)cn3)nc2n1C1CCCC1 [c-ribociclib]

SMILES: CC[C@H](Nc1ncnc2[nH]cnc12)c1nc2cccc(F)c2c(=O)n1-c1ccccc1 [CAL-101]
sensitivity regarding viability [2]: relative insensitivity

validation as target, CSNK2α2 [4]: new palbociclib targets | interaction with PIK3R4 [9]: potent interactions | validation as target, CDK9 [11]: new palbociclib targets | IC50 [12]: 14.8 µM
SMILES: CC(=O)c1c(C)c2cnc(Nc3ccc(N4CCNCC4)cn3)nc2n(C2CCCC2)c1=O [palbociclib]
inhibition of Rb phosphorylation at S780 [3]: effectively inhibited | cellular activity compared with ribociclib ([2]; LUSQ cell lines, 72 hours): somewhat more active | number of autophagic vesicles [5]: increased | inhibition of phosphorylation of AKT S473 and its downstream target GSK3β [6]: dose-dependently inhibits | lipidation of LC3 (LC3-II) [7]: increased | validation as target, PIK3CD [8]: relatively weak; also recorded: new palbociclib targets | IC50 [10]: […]

SMILES: Nc1cc(C(F)(F)F)c(-c2cc(N3CCOCC3)nc(N3CCOCC3)n2)cn1 [BKM120]
sensitivity regarding viability [2]: relative insensitivity

inhibition of AURKA [13]: weakly inhibited | interaction with GAK [14]: potent interactions | validation as target, CDK9 [11]: potent | validation as target, TNK1 [15]: potent
SMILES: CN(C)C(=O)c1cc2cnc(Nc3ccc(N4CCNCC4)cn3)nc2n1C1CCCC1 [ribociclib]
inhibition of Rb phosphorylation at S780 [3]: effectively inhibited | IC50 [10]: […]

SMILES: CCN1CCN(Cc2ccc(Nc3ncc(F)c(-c4cc(F)c5nc(C)n(C(C)C)c5c4)n3)nc2)CC1 [Abemaciclib, abemaciclib]
effects on viability compared with palbociclib and ribociclib ([2]; LUSQ cell lines, Fig. S1): stronger effects | fold more potent for CDK4 than palbociclib and ribociclib [10]: about 5 fold
